Test results from PMC7906539 (Medicinal chemistry research : an international journal for …, 2020).
“Also recorded” adds a separate entry of the source.

Columns and labels:
[1] = target: His-mHtt and GST-CaM (CaM–mHtt interaction) (Homo sapiens, UniProt P0DP23+P42858); test: CaM/mHtt AlphaScreen binding assay; settings: for IC50: read-out: AlphaScreen CaM–mHtt, IC50, triplicate
Method in brief: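 His-mHtt (10 nM) preincubated 30 min with test compound, then GST-CaM (10 nM) added for 60 min at room temperature. Ni-chelate acceptor (10 μg/mL) and glutathione donor beads (15 μg/mL) are added for 2 h, then Alpha counts are read. Final 300–0.002 μM, triplicate; % inhibition normalized to DMSO controls.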

SH-SY5Y cells = test: Cytotoxicity assay; format: cell-based; settings: for Cytotoxicity (SH-SY5Y cells, 24 h): 24 h incubation, CellTiter-Glo; for Cytotoxicity (SH-SY5Y cells, 24 h) / Cytotoxicity as stated in text: SH-SY5Y cells; for Cytotoxicity as stated in text: approximate value for both enantiomers
Method in brief: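 SH-SY5Y cells seeded at 6000/well in 1:1 EMEM/F12 with 10% FBS. Exposure 24 h at 37 °C, then CellTiter-Glo luminescence read. Percent cytotoxicity normalized to DMSO controls.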

[2] = target: death-associate protein kinase 1 (DAPK1) (Homo sapiens, UniProt P53355); test: CaM-dependent kinase assay; format: biochemical; settings: single concentration of 100 μM, in the presence of CaM
Sequence of death-associate protein kinase 1 (DAPK1) (P53355 1-363): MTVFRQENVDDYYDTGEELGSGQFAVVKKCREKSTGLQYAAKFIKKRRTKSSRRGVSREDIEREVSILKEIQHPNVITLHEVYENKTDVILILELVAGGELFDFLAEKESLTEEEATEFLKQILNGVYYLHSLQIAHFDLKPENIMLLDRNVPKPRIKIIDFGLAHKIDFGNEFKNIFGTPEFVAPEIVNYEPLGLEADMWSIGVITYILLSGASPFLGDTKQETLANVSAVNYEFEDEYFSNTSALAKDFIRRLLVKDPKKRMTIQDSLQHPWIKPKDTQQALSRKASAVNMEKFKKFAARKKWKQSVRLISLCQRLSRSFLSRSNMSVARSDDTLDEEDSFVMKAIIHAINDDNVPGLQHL
Method in brief: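 Recombinant DAPK1 (25 ng), run with ADP-Glo at 5 μM ATP with native swine myelin basic protein as substrate, in the presence of CaM. Test compound is added at a single 100 μM (DMSO) and reacted 60 min at room temperature. Luminescence is read, and activity is expressed as percent of the no-compound reaction. Three experiments, ≥2 replicates each; mean ± SEM.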

[3] = system: calcium/CaM-dependent kinase 2γ (CaMK2γ); test: CaM-dependent kinase assay; format: biochemical, Human; settings: single concentration of 100 μM, in the presence of CaM
Method in brief: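 ADP-Glo reaction with CaMK2γ (12 ng), 25 μM ATP and Autocamtide-2 substrate, carried out with CaM present. Test compound is at a single 100 μM from DMSO; incubation 60 min at room temperature. Luminescent readout gives percent enzyme activity relative to the reaction without compound. Run three times with at least two replicates per experiment; mean ± SEM.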

[4] = system: mHtt toxicity in PC12 cells; test: Protection against mHtt toxicity in neuronal cell model for HD; format: cell-based; settings: three different concentrations
Method in brief: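 Each experiment run at least three times; values reported as mean ± standard error of the mean.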

Sequence of His-mHtt and GST-CaM (CaM–mHtt interaction) (P42858 whole entry, one chain of several): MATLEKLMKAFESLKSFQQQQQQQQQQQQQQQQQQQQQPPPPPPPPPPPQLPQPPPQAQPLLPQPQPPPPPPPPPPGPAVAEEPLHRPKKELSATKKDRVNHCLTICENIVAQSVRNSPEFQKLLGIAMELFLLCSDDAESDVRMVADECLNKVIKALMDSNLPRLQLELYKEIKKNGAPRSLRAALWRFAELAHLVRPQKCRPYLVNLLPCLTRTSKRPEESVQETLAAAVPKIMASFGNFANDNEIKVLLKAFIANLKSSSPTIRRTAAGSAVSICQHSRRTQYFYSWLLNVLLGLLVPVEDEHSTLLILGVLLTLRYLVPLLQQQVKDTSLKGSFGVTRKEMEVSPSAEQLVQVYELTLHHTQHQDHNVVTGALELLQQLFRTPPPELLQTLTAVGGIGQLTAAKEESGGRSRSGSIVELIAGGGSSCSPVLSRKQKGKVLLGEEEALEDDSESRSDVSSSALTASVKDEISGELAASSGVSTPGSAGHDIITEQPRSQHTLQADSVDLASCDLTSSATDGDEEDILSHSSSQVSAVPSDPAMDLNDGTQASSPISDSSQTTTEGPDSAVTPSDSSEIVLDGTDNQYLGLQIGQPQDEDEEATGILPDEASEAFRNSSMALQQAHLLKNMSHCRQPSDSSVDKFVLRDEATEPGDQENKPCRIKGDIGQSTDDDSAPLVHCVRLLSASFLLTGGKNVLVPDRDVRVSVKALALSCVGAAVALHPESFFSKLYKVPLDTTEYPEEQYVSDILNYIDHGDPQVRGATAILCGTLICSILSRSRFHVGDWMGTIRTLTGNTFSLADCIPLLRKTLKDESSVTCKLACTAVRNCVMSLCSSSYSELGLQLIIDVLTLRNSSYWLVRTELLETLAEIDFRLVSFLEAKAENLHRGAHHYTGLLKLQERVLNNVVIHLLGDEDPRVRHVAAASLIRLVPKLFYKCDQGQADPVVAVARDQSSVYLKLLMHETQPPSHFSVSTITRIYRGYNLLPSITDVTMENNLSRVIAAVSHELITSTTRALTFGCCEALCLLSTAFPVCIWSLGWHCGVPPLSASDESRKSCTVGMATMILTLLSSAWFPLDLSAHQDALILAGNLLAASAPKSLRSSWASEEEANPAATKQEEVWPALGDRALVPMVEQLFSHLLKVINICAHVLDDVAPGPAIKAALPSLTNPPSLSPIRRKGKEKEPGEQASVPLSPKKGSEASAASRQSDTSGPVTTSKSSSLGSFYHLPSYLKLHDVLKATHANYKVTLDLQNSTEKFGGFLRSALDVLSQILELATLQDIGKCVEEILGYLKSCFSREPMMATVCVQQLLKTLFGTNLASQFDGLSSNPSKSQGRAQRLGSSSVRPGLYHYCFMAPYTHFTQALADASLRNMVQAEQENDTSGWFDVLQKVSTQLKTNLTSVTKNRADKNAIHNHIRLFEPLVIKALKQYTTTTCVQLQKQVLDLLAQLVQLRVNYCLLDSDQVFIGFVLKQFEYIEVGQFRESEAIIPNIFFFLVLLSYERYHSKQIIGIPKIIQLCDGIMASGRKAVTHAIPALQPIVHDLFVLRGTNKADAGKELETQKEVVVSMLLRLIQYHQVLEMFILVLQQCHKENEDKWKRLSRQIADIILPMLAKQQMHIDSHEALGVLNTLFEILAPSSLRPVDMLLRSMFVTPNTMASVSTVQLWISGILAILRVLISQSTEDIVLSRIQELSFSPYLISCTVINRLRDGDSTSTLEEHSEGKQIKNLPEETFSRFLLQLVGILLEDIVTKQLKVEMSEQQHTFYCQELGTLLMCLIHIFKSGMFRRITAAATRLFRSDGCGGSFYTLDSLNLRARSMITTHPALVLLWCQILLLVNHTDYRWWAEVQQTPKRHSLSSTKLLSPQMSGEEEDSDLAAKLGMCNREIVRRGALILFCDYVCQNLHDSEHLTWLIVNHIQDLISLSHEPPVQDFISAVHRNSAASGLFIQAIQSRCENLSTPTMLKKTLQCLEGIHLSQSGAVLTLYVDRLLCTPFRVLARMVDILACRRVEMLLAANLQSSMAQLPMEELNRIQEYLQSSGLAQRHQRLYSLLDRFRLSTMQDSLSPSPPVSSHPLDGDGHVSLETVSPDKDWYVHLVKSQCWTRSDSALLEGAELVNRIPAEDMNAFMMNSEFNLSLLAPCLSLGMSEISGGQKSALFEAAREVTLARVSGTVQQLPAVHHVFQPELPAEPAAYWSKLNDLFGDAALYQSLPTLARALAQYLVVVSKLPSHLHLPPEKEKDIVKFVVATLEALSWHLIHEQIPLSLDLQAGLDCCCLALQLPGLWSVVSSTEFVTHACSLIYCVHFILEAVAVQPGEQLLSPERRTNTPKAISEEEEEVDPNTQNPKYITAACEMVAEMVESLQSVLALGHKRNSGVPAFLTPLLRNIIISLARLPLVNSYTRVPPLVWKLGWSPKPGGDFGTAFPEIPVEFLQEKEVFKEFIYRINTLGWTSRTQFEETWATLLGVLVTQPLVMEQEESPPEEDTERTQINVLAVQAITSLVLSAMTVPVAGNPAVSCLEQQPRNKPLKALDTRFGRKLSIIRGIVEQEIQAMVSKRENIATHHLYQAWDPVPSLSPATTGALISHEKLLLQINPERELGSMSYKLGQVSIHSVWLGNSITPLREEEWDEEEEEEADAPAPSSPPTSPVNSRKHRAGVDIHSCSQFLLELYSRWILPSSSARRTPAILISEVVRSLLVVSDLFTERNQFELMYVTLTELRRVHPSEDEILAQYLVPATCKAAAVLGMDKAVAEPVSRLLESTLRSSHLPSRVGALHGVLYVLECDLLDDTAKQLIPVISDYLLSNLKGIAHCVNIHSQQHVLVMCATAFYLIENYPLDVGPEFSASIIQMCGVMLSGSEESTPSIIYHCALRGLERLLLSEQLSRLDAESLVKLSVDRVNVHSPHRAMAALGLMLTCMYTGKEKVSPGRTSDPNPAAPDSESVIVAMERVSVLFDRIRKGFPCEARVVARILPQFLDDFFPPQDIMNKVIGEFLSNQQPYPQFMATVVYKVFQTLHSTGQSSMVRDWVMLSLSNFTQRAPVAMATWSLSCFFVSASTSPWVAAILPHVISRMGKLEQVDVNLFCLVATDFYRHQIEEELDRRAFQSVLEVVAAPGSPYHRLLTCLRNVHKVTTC

IC50 [1] [µM]	SMILES	Cytotoxicity (SH-SY5Y cells, 24 h) (SH-SY5Y cells) [µM]	also measured
2.14	CC(C)C[C@@H](C(=O)NCc1ccc(Cl)c(Cl)c1)N1CCC(=O)c2ccccc2S1(=O)=O [Compound 11a, (S) -N-(3,4-Dichlorobenzyl)-2-(1,1-dioxido-5-oxo-4,5-dihydrobenzo[f][1,2]thiazepin-2(3H)-yl)-4-methylpentanamide]	39.8	–
14.6	CC(C)C[C@@H](C(=O)NCc1ccccc1)N1CCC(=O)c2ccccc2S1(=O)=O [Compound 11b, (S)-N-Benzyl-2-(1,1-dioxido-5-oxo-4,5-dihydrobenzo[f][1,2]thiazepin-2(3H)-yl)-4-methylpentanamide]	43.8	–
11.2	CC(C)C[C@@H](C(=O)NCc1ccc(Cl)cc1)N1CCC(=O)c2ccccc2S1(=O)=O [Compound 11c, (S)-N-(4-Chlorobenzyl)-2-(1,1-dioxido-5-oxo-4,5-dihydrobenzo[f][1,2]thiazepin-2(3H)-yl)-4-methylpentanamide]	41.4	–
2.03	CC(C)C[C@@H](C(=O)NCc1ccc(Cl)c(C(F)(F)F)c1)N1CCC(=O)c2ccccc2S1(=O)=O [Compound 11d, (S)-N-(4-Chloro-3-(trifluoromethyl)benzyl)-2-(1,1-dioxido-5-oxo-4,5-dihydrobenzo[f][1,2]thiazepin-2(3H)-yl)-4-methylpentanamide]	44.2	–
24.5	Cc1ccc(CNC(=O)[C@H](CC(C)C)N2CCC(=O)c3ccccc3S2(=O)=O)cc1 [Compound 11e, (S)-2-(1,1-Dioxido-5-oxo-4,5-dihydrobenzo[f][1,2]thiazepin-2(3H)-yl)-4-methyl-N-(4-methylbenzyl)pentanamide]	43.4	–
52.6	COc1ccc(CNC(=O)[C@H](CC(C)C)N2CCC(=O)c3ccccc3S2(=O)=O)cc1 [Compound 11f, (S)-2-(1,1-Dioxido-5-oxo-4,5-dihydrobenzo[f][1,2]thiazepin-2(3H)-yl)-N-(4-methoxybenzyl)-4-methylpentanamide]	44.6	Disruption of mHtt-CaM PPI (in words) [1]: retained marginal activity
31	CC(C)C[C@@H](C(=O)NCC1CCCCC1)N1CCC(=O)c2ccccc2S1(=O)=O [Compound 11g, (S)-W-(Cyclohexylmethyl)-2-(1,1-dioxido-5-oxo-4,5-dihydrobenzo[f][1,2]thiazepin-2(3H)-yl)-4-methylpentanamide]	40.1	–
0.97	CC(C)C[C@@H](C(=O)NCCc1ccc(Cl)c(Cl)c1)N1CCC(=O)c2ccccc2S1(=O)=O [Compound 11h, (S)-N-(3,4-Dichlorophenethyl)-2-(1,1-dioxido-5-oxo-4,5-dihydrobenzo[f][1,2]thiazepin-2(3H)-yl)-4-methylpentanamide]	32.3	–

Continued, molecule first:

SMILES	IC50 [1] [µM]	Cytotoxicity (SH-SY5Y cells, 24 h) (SH-SY5Y cells) [µM]	also measured
C=C1CCN([C@@H](CC(C)C)C(=O)NCc2ccc(Cl)c(Cl)c2)S(=O)(=O)c2ccccc21 [Compound 9a]	1.03	>300	Disruption of mHtt-CaM PPI (in words) [1]: retained activity; Toxicity to SH-SY5Y cells (in words) (SH-SY5Y cells): no measurable toxicity
C=C1CCN([C@@H](CC(C)C)C(=O)NCc2ccccc2)S(=O)(=O)c2ccccc21 [Compound 9b]	12.4	>300	–
C=C1CCN([C@@H](CC(C)C)C(=O)NCc2ccc(Cl)cc2)S(=O)(=O)c2ccccc21 [Compound 9c, (S)-N-(4-Chlorobenzyl)-4-methyl-2-(5-methylene-1,1-dioxido-4,5-dihydrobenzo[f][1,2]thiazepin-2(3H)-yl) pentanamide]	2.8	94 ± 3	Inhibition of DAPK1 enzyme activity (in words) [2]: did not significantly inhibit; Cytotoxicity as stated in text (SH-SY5Y cells): ca. 90 pM; Inhibition of CaMK2γ enzyme activity (in words) [3]: did not significantly inhibit
C=C1CCN([C@@H](CC(C)C)C(=O)NCc2ccc(Cl)c(C(F)(F)F)c2)S(=O)(=O)c2ccccc21 [Compound 9d, (S)-N-(4-Chloro-3-(trifluoromethyl)benzyl)-4-methyl-2-(5-methylene-1,1-dioxido-4,5-dihydrobenzo[f][1,2]thiazepin-2 (3H)-yl)pentanamide]	1.38	>300	Inhibition of DAPK1 enzyme activity (in words) [2]: did not significantly inhibit; Inhibition of CaMK2γ enzyme activity (in words) [3]: did not significantly inhibit; Protection against mHtt toxicity (in words) [4]: barely measurable activity; also recorded: do not show protection; also recorded: no significant rescue of the toxicity
C=C1CCN([C@@H](CC(C)C)C(=O)NCc2ccc(C)cc2)S(=O)(=O)c2ccccc21 [Compound 9e, (S)-4-Methyl-N-(4-methylbenzyl)-2-(5-methylene-1,1-dioxido-4,5-dihydrobenzo[f][1,2]thiazepin-2(3H)-yl) pentanamide]	15	102 ± 7	–
C=C1CCN([C@@H](CC(C)C)C(=O)NCc2ccc(OC)cc2)S(=O)(=O)c2ccccc21 [Compound 9f, (S)-N-(4-Methoxybenzyl)-4-methyl-2-(5-methylene-1,1-dioxido-4,5-dihydrobenzo[f][1,2]thiazepin-2(3H)-yl) pentanamide]	> 300	>300	Disruption of mHtt-CaM PPI (in words) [1]: lost all mHtt-CaM disruption activity
C=C1CCN([C@@H](CC(C)C)C(=O)NCC2CCCCC2)S(=O)(=O)c2ccccc21 [Compound 9g, (S)-N-(Cyclohexylmethyl)-4-methyl-2-(5-methylene-1,1-dioxido-4,5-dihydrobenzo[f][1,2]thiazepin-2(3H)-yl) pentanamide]	16.6	101 ± 5	–
C=C1CCN([C@H](CC(C)C)C(=O)NCc2ccc(Cl)c(Cl)c2)S(=O)(=O)c2ccccc21 [Compound 10a, (R)-N-(3,4-Dichlorobenzyl)-4-methyl-2-(5-methylene-1,1-dioxido-4,5-dihydrobenzo[f][1,2]thiazepin-2(3H)-yl) pentanamide]	0.98	>300	–
C=C1CCN([C@H](CC(C)C)C(=O)NCc2ccccc2)S(=O)(=O)c2ccccc21 [Compound 10b, (R)-N-Benzyl-4-methyl-2-(5-methylene-1,1-dioxido-4,5-dihydrobenzo[f][1,2]thiazepin-2(3H)-yl)pentanamide]	12.7	87 ± 2	–
C=C1CCN([C@H](CC(C)C)C(=O)NCc2ccc(Cl)cc2)S(=O)(=O)c2ccccc21 [Compound 10c, (R)-N-(4-Chlorobenzyl)-4-methyl-2-(5-methylene-1,1-dioxido-4,5-dihydrobenzo[f][1,2]thiazepin-2(3H)-yl) pentanamide]	3	86 ± 9	Inhibition of DAPK1 enzyme activity (in words) [2]: did not significantly inhibit; Cytotoxicity as stated in text (SH-SY5Y cells): ca. 90 pM; Inhibition of CaMK2γ enzyme activity (in words) [3]: did not significantly inhibit
C=C1CCN([C@H](CC(C)C)C(=O)NCc2ccc(Cl)c(C(F)(F)F)c2)S(=O)(=O)c2ccccc21 [Compound 10d, (R)-N-(4-Chloro-3-(trifluoromethyl)benzyl)-4-methyl-2-(5-methylene-1,1-dioxido-4,5-dihydrobenzo[f][1,2]thiazepin-2 (3H)-yl)pentanamide]	1.8	>300	–
C=C1CCN([C@H](CC(C)C)C(=O)NCc2ccc(C)cc2)S(=O)(=O)c2ccccc21 [Compound 10e, (R)-4-Methyl-N-(4-methylbenzyl)-2-(5-methylene-1,1-dioxido-4,5-dihydrobenzo[f][1,2]thiazepin-2(3H)-yl) pentanamide]	15.1	64 ± 2.5	–
C=C1CCN([C@H](CC(C)C)C(=O)NCc2ccc(OC)cc2)S(=O)(=O)c2ccccc21 [Compound 10f, (R)-N-(4-Methoxybenzyl)-4-methyl-2-(5-methylene-1,1-dioxido-4,5-dihydrobenzo[f][1,2]thiazepin-2(3H)-yl) pentanamide]	> 300	>300	Disruption of mHtt-CaM PPI (in words) [1]: lost all mHtt-CaM disruption activity
C=C1CCN([C@H](CC(C)C)C(=O)NCC2CCCCC2)S(=O)(=O)c2ccccc21 [Compound 10g, (R)-N-(Cyclohexylmethyl)-4-methyl-2-(5-methylene-1,1-dioxido-4,5-dihydrobenzo[f][1,2]thiazepin-2(3H)-yl) pentanamide]	12.2	99 ± 4	–
C=C1CCN([C@H](CC(C)C)C(=O)NCCc2ccc(Cl)c(Cl)c2)S(=O)(=O)c2ccccc21 [Compound 10h]	0.5	>300	Inhibition of DAPK1 enzyme activity (in words) [2]: did not significantly inhibit; Inhibition of CaMK2γ enzyme activity (in words) [3]: did not significantly inhibit
